Measured values of several laboratories.
Protocols differ between the studies behind these lines.
Sample: plasma

| SMILES | test system | setting | AUC(0-inf) |
| --- | --- | --- | --- |
| O=C(/C=C/c1cccc(S(=O)(=O)Nc2ccccc2)c1)NO | human | intravenous, 1900 mg/m², patients | 72800 ng·h/mL |
| CO[C@H]1CC[C@H](N2C(=O)CNc3ncc(-c4ccc(C(C)(C)O)nc4)nc32)CC1 | human | oral, 30 mg, patients | 1230 ng·h/mL |
| C[C@@H](Oc1ccc(S(C)(=O)=O)cc1C(=O)N1C[C@@H]2C[C@]2(c2cc(C(F)(F)F)on2)C1)C(F)(F)F | human | oral, 25 mg, fasted, tablet | 9.17 µM·h |
| CCc1nc2c(C)cc(N3CCN(CC(=O)N4CC(O)C4)CC3)cn2c1N(C)c1nc(-c2ccc(F)cc2)c(C#N)s1 | human | oral, 60 mg, single dose, fed, healthy volunteers | 2400 ng·h/mL |
| CC(C)(Sc1ccncc1-c1ccc(C#N)c2ccccc12)C(=O)O | male human | oral, 5 mg, single dose, fasted, healthy volunteers | 121 ng·h/mL |
| COc1ccc(-n2nc(C(N)=O)c3c2C(=O)N(c2ccc(N4CCCCC4=O)cc2)CC3)cc1 | male human | oral, 10 mg, single dose | 1630 ng·h/mL |
| O=C(Nc1c(Cl)cncc1Cl)c1ccc(OC(F)F)c(OCC2CC2)c1 | human | oral, 0.5 mg, single dose, fasted | 65.1 ng·h/mL |
| CO[C@H]1/C=C\C=C(/C)C(=O)NC2=CC(=O)C(NCCN(C)C)=C(C[C@@H](C)C[C@H](OC)[C@H](O)[C@@H](C)/C=C(\C)[C@@H]1OC(N)=O)C2=O | human | intravenous, 27 mg/m², patients, infusion | 4140 ng·h/mL |
| CC(C)n1cc(C#N)c2cc(-n3cc(C(=O)O)cn3)ccc21 | human | oral, 200 mg, single dose, fasted, healthy volunteers | 44300 ng·h/mL |
| CC(C)(O)c1ccccc1-c1ccc2[nH]c(/C=C/c3ccc(C(F)(F)F)cc3)nc2c1 | male human | oral, 15 mg, single dose, fasted | 5190 ng·h/mL |
| COC(=O)N[C@@H](C)CNc1nccc(-c2cn(C(C)C)nc2-c2cc(Cl)cc(NS(C)(=O)=O)c2F)n1 | human | oral, 50 mg, single dose | 1880 ng·h/mL |
| CS(=O)(=O)CCC#N | human | oral, 100 mg, single dose, fasted | 77000 ng·h/mL |
| CNC(=O)c1ccccc1Sc1ccc2c(/C=C/c3ccccn3)n[nH]c2c1 | human | oral, 5 mg, single dose, fasted | 197 ng·h/mL |
| COc1ccc([C@@H]2CN(C(=O)[C@@H](O)CO)C[C@@]2(C)[C@@H](C)O)cc1OC1CN(c2ccc(C)cn2)C1 | human | oral, 0.5 mg, single dose, healthy volunteers | 211 ng·h/mL |
| CCCCC[C@H](O)CC[C@@H]1[C@H]2Cc3cccc(OCC(=O)O)c3C[C@H]2C[C@H]1O | human | inhaled, 36 µg, single dose, healthy volunteers | 0.7 ng·h/mL |
| C[C@@H](Oc1ccc(S(C)(=O)=O)cc1C(=O)N1C[C@@H]2C[C@]2(c2cc(C(F)(F)F)on2)C1)C(F)(F)F | human | oral, 25 mg, single dose | 12.2 µM·h |
| CC(C)[C@](O)(c1ccc2cc(OC(F)F)c(OC(F)F)cc2c1)c1c[nH]nn1 | female human | oral, 600 mg, single dose | 54700 ng·h/mL |
| CCCOc1ccc([C@H]2CNC(=O)N2c2ccc3[nH]cnc3c2)cc1 | human | oral, 200 mg, single dose, fasted, healthy volunteers | 2330 ng·h/mL |
| Cn1cc(-c2ccc(S(=O)(=O)[C@@H]3C[C@@H](C(=O)NC4(C#N)CC4)N(C(=O)C4(C(F)(F)F)CC4)C3)c(C(F)(F)F)c2)cn1 | human | oral, 1 mg, single dose, fasted, healthy volunteers | 44.9 ng·h/mL |
| C[C@@]1(c2cc(NC(=O)c3ccc(C#N)cn3)ccc2F)C=CSC(N)=N1 | human | oral, 30 mg, single dose | 2550 ng·h/mL |
| Nc1ccc(-c2nc([C@H]3CCc4cc(-c5cc(Cl)ccc5-n5cnnn5)cc(=O)n43)c(F)[nH]2)c(F)n1 | human | oral, 80 mg, single dose, fasted | 17500 ng·h/mL |
| CN(C)CCCNC(=O)/C(=C/CCCCC(=O)NO)COc1cccc2ccccc12 | human | intravenous, 250 mg/m², single dose | 37500 ng·h/mL |
